# The list is not random: actives were taken first. Their share in the collection is about 2.1%.
# CDK5 p35 inh: inhibitors of human CDK5/p35 kinase, primary screen, biochemical, single concentration | Recombinant CDK5/p35, ADP-Glo luminescence, 60 min | AID 488839, 2010 | Cyclin-dependent kinase 5 (Homo sapiens) + Cyclin-dependent kinase 5 activator 1 (Homo … | inhibition, % at 10 µM | 330,000 compounds, 0.01% hits;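 active = highest replicate inhibition of at least 50% and at least 75% of replicates reaching 50%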;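 note: plate controls were DMSO neutral control for no effect and GW8510 at 10 µM for full effect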
# SR-BI HDL uptake: inhibitors of SR-BI mediated HDL lipid uptake, primary screen, ldlA[mSR-BI] cells, fluorescence, single point; ldlA[mSR-BI] CHO cells, DiI-HDL uptake fluorescence, 3 h; inhibition, % at 12.5 µM; 320,000 compounds, 0.96% hits; AID 488896, 2010;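 active = mean replicate inhibition of at least 70% and a set share of replicates each scoring 70 or more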;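 note: 0% = median of neutral control wells and 100% = median of positive control wells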
# Target sequence (Q61009 whole entry, looked up): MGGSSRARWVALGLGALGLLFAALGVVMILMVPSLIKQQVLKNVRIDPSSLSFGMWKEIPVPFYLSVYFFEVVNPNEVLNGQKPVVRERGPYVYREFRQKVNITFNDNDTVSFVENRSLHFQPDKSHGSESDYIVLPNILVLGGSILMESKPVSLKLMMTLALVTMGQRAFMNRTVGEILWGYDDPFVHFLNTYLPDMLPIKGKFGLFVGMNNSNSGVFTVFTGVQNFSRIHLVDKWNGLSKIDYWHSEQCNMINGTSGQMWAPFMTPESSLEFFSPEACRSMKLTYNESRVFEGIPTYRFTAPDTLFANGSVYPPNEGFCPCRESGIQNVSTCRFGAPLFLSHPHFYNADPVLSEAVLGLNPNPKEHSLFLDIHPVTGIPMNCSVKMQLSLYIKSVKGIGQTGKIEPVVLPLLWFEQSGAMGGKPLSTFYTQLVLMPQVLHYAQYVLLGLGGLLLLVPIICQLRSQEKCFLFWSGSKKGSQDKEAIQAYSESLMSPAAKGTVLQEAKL
# dFosB activator: activators of delta FosB homodimer, primary screen, biochemical, fluorescence polarization, TAMRA-CDK5 oligo, single point; purified delta FosB; percent of positive-control signal above neutral wells; AID 493131, 2011; Protein FosB (Mus musculus), P13346; 340,000 compounds, 0.99% hits; activation, % at 25 µM;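 active = mean activation above about 17%, with every replicate also reaching it, limit read from the data, passing the limit was not always enough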
# PKA-R2B activ: activators of PKA-R2B holoenzyme, primary screen, biochemical, fluorescence polarization, Cy5-IP20, human; cAMP-dependent protein kinase catalytic subunit beta (Homo sapiens) + cAMP-dependent …; PKA-R2B holoenzyme dissociation; R2B truncated from residue 108, S112A mutant; 0% DMSO only, 100% 113 µM cGMP; activation, % at 11.4 µM; 340,000 compounds, 0.079% hits; AID 504700, 2011;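 active = activation above a cutoff set at the mean over all compounds plus 3 SD, cut at about 18% in these data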;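 note: higher means more holoenzyme dissociation and a rise in polarization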
# PKA-R1A activ: activators of PKA-R1A holoenzyme, primary screen, biochemical, fluorescence polarization, Cy5-IP20, bovine R1A, mouse PKAc | cAMP-dependent protein kinase type I-alpha regulatory subunit (Bos taurus) + … | PKA-R1A dissociation; scaled: DMSO 0%, 113 µM cGMP 100% | activation, % at 11.4 µM | 340,000 compounds, 0.083% hits;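 active = percent activation above the mean of all tested compounds plus 3 SD, cut at about 19% in these data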;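 note: higher means more PKAc released from R1A so a rise in polarization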
# SR-BI uptake up: activators of SR-BI mediated DiI-HDL uptake, primary screen, ldlA[mSR-BI] CHO cells, DiI fluorescence | 320,000 compounds, 0.096% hits | 3 h; 100 = double the neutral-control signal | activation, % at 12.5 µM;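 active = mean replicate activation of at least 60% and every replicate at or above 60%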;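 note: 0% = median plate neutral-control signal and 100% = twice that signal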
#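 Material: SR-BI-overexpressing, LDLR-lacking CHO cells | Dosing: Single compound concentration, delivered by pin transfer | Probe or stimulus: Labelled HDL, 10 µg/mL | Signal: Bottom-read cell fluorescence after medium removal, ex 550/em 595 nm | Schedule: 3 h, 37 °C | Evaluation: HDL uptake via cellular fluorescence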
# Starred values were filed as active, the others as inactive; i = inactive; x = no result given.
SMILES,CDK5 p35 inh,SR-BI HDL uptake,dFosB activator,PKA-R2B activ,PKA-R1A activ,SR-BI uptake up
CCOC(=O)CCCN(c1[nH]c(C)c(C)c1C#N)S(=O)(=O)c1ccc(C)cc1,x,x,x,-2,-4,x
COc1ccc2c(-c3ccc(SC)cc3)c(-c3ccc(S(C)(=O)=O)cc3)sc2c1,0,81*,4,9,-2,-81
COc1ccc(CNC(=O)Nc2cccc(Cl)c2)cc1,-1,14,24*,-17,-4,-14
O=C(COC(=O)c1ccc(F)c(S(=O)(=O)N2CCOCC2)c1)Nc1ccc(Cl)cn1,x,x,x,1,3,x
Cc1ccc(-c2cc(C(=O)N/N=C/c3ccccc3O)n[nH]2)o1,2,83*,51*,-5,-2,-83
COc1ccc2cc(-c3cc(C(=O)OCC(=O)Nc4c(C)n(C)n(-c5ccccc5)c4=O)c4ccccc4n3)ccc2c1,-1,76*,0,-5,1,-76
CN(c1ccc(Cl)cc1)c1cc(=O)n(C)c2ccccc12,0,12,-10,-5,-11,-12
Cc1ccc(NC(=O)CC2SC(=O)N(c3ccccc3)C2=O)cc1 (stereo not drawn),2,-10,3,3,1,10
COc1cccc(/C=N/NC(=O)c2ccc(N(C)S(=O)(=O)c3ccccc3)cc2)c1OC,1,83*,-3,-8,-11,-83
Cc1ccc(-n2nc3c(N4CCC(C(=O)NCc5ccccc5C)CC4)nnc(C)c3c2C)cc1,0,32,28*,5,-8,-32
CN(C)c1ccc(NC(=O)c2sc(SCC(=O)Nc3ccc(Br)cc3)nc2N)cc1,0,-1,28*,4,-3,1
Cc1cc(C)cc(N=c2c([N+](=O)[O-])nn(-c3ccc(Cl)cc3)n2O)c1,1,80*,-4,-15,-2,-80
CCOc1ccc(-c2c(C(=O)N/N=C/c3ccc(C)o3)nnn2-c2nonc2N)cc1,-1,76*,-1,7,-1,-76
Fc1ccc(C2=NN(c3ccccc3)C(c3ccco3)C2)cc1 (stereo not drawn),4,21,-1,-7,-20,-21
CCn1c(SCC(=O)NC2=NCCS2)nnc1C(C)NC(=O)c1ccc(Cl)cc1 (stereo not drawn),0,12,-15,5,6,-12
COc1ccc(-c2cc(C(F)(F)F)c3c(N)c(C(=O)NCCSC)sc3n2)cc1,1,62,-2,1,6,-62
Cc1nc(C(=O)NC2CCCCC2)sc1C1(C)CC(c2cccc([N+](=O)[O-])c2)=NO1 (stereo not drawn),0,76*,-8,-11,-3,-76
COc1cc(CC(=O)NCC2CCCCC2)cc(OC)c1OC,0,9,-7,3,7,-9
CCN(CC(=O)Nc1cccc(OC)c1)C(=O)C1CC(=O)N(Cc2ccccc2Cl)C1 (stereo not drawn),x,x,x,5,3,x
Cc1ccc(C(C)C)c(OCc2nn(CC(=O)c3ccc(OC(F)F)cc3)c3[n+]2CCCCC3)c1,-2,-26,-12,-2,-5,26
Oc1ccccc1N=Cc1c(O)ccc2ccccc12,0,80*,-19,4,-3,-80
O=C(COc1ccc(Cl)cc1Cl)N1CCCN(C(=O)COc2ccc(Cl)cc2Cl)CC1,-2,85*,-10,-4,-10,-85
CCCC(=O)Nc1c(-c2ccccc2)c(=O)c(C)nn1-c1ccc(C)cc1,-3,-315,-3,8,3,315*
COC(=O)Cn1c(=NC(=O)c2ccc(OC)cc2)sc2cc(OC)ccc21,2,71*,3,-10,-4,-71
O=C(Nc1nc(-c2ccccc2)cs1)c1cccc([N+](=O)[O-])c1,1,51,2,-15,-9,-51
SMILES,CDK5 p35 inh,SR-BI HDL uptake,dFosB activator,PKA-R2B activ,PKA-R1A activ,SR-BI uptake up
CCOc1ccccc1/C=C/c1onc(C)c1S(=O)(=O)N1CCC(C(=O)N(CC)CC)CC1,1,71*,-18,-1,-4,-71
COc1ccc(Br)cc1C1CC(=O)C(C)C(c2cc(Br)ccc2OC)N1 (stereo not drawn),0,-12,-2,6,-5,12
C=C(CN(C)C)C(=O)c1ccc(C)cc1C,1,85*,-5,3,3,-85
CCN1/C(=C/c2ccc3cccc(C)c3[n+]2CC)Sc2ccccc21,8,29,66*,-8,-1,-29
O=C(Nc1ccccc1)c1ccccc1OCc1ccc(F)cc1,-1,74*,-1,3,-8,-74
Cc1ccc(NC(=S)c2nc3ccccc3[nH]2)cc1,0,77*,-6,-4,-10,-77
CC(C(=O)Nc1ccc(O)cc1C(=O)O)N1C(=O)/C(=C\c2cccs2)SC1=S (stereo not drawn),-2,-21,-16,-10,2,21
COc1ccc(/C=C/C(=O)Nc2cccc(S(=O)(=O)N3CCCC3)c2)cc1OC,0,80*,4,-8,3,-80
Cc1ccc(OCCSc2ncnc3sc(C)c(C)c23)cc1C,2,i,0,6,-1,950*
CC(NC(C)c1ccccc1Cl)C(=O)Nc1cccc(S(=O)(=O)N2CCCCC2)c1 (stereo not drawn),-11,12,-8,-2,2,-12
CN(C(=O)COC(=O)c1ccccc1NCCO)C1CCS(=O)(=O)C1 (stereo not drawn),0,-18,0,-8,-6,18
O=C(N/N=C/c1cc([N+](=O)[O-])ccc1O)C1CCCCC1,-3,87*,-5,-2,-4,-87
CCC(=NNC(=O)c1ccc2c(c1)nc(C)n2CC)c1cc(F)ccc1O,-1,114*,-3,0,-1,-114
CCOc1cccc(CNc2ccc(O)cc2)c1OCc1ccccc1Cl,2,81*,-11,-6,-6,-81
CCCOc1ccc(-c2c(C(=O)N/N=C/c3ccncc3)nnn2-c2nonc2N)cc1,x,39,2,-4,-8,-39
